Test results: ChEMBL document CHEMBL1139435, “Beta-oxygenated analogues of the 5-HT2A serotonin receptor agonist 1-(4-bromo-2,5-dimethoxyphenyl)-2-aminopropane” (J Med Chem, 2004)

How the values were obtained:
[1] = biological target: 5-hydroxytryptamine receptor 2A (Rattus norvegicus) (UniProt P14842); assay: Efficacy as 5-HT2A receptor-mediated intracellular calcium [Ca2+] mobilization in rat A7r5 cells; format: functional, cell-based
Procedure, shortened: (§1)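 Rat A7r5 vascular smooth muscle cells grown in DMEM/10% FBS, seeded at 20 000 cells/well, cultured 2 days. Loaded with calcium dye in HBSS/20 mM HEPES/2.5 mM probenecid pH 7.4 for 1 h at 23 °C. Response is peak minus basal fluorescence, expressed as % of maximal 5-HT response.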

[2] = biological target: T1, 5-hydroxytryptamine receptor 2A (Rattus norvegicus, UniProt P14842); assay: Binding affinity for 5-HT2A serotonin receptor
T1 sequence (P14842 whole entry): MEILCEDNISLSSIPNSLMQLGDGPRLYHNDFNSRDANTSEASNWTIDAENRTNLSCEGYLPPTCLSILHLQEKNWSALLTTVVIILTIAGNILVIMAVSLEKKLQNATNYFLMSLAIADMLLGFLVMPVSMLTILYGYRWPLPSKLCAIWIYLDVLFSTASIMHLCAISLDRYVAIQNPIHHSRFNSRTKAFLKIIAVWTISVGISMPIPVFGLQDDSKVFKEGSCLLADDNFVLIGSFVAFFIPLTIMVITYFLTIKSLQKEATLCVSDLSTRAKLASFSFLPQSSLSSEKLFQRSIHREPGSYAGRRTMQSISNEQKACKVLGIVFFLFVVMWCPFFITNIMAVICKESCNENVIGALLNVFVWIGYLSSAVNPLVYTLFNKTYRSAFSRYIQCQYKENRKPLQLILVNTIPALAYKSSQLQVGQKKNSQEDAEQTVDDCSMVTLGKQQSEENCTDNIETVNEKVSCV
Procedure, shortened: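 Incubated 1 h at 23 °C. Nonspecific binding defined with methiothepin (10 µM final). Ended by vacuum filtration over GF/B filters presoaked in 0.3% polyethyleneimine, washed with ice-cold buffer. Bound counts read by scintillation. IC50 for displacing labelled DOI binding.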

[3] = biological target: T1, 5-hydroxytryptamine receptor 2A; assay: Serotonin 5-HT2A receptor-mediated intracellular calcium [Ca2+] mobilization in rat A7r5 cells; format: functional, cell-based; procedure, shortened: as §1
Monkey [4] = assay: Percent reduction of intraocular pressure after 3 hours following topical ocular administration to normal eye conscious cynomolgus monkeys; format: functional, Cercopithecidae
Procedure, shortened: (§2)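 Conscious cynomolgus monkeys dosed topically in the eye with 300 µg in phosphate-buffered saline, pH 7.4. Vehicle was given to test eyes of five or six further animals. IOP measured at baseline and at 1, 3 and 6 h. Values are % reduction from baseline.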

Monkey [5] = assay: Percent reduction of intraocular pressure after 6 hours following topical ocular administration to normal eye conscious cynomolgus monkeys; format: functional, Cercopithecidae; procedure, shortened: as §2
Monkey [6] = assay: Percent reduction of intraocular pressure after 1 hour following topical ocular administration to normal eye conscious cynomolgus monkeys; format: functional, Cercopithecidae; procedure, shortened: as §2

5-hydroxytryptamine receptor 2A (Rattus norvegicus), sequence (P14842 whole entry): as above

COc1cc([C@H](OC)[C@H](C)N)c(OC)cc1Br
Efficacy [1]: 31%
Ki [2]: 6 nM
EC50 [3]: 1410 nM

COc1cc([C@@H](OC)[C@@H](C)N)c(OC)cc1Br
Efficacy [1]: 93%
Ki [2]: 0.3 nM
Reduction (Monkey [4]): 27.5%
Reduction (Monkey [5]): 25.5%
EC50 [3]: 130 nM
Reduction (Monkey [6]): 19%

CC[C@H](N)[C@H](O)c1cc(OC)c(Br)cc1OC
Efficacy [1]: 5%
Ki [2]: 20.3 nM

COc1cc(C[C@@H](C)N)c(OC)cc1I
Reduction (Monkey [4]): 31%
Reduction (Monkey [5]): 34.4%
Reduction (Monkey [6]): 15.2%

COc1cc(C2CNCCO2)c(OC)cc1Br (stereo not given)
Efficacy [1]: 4%
Ki [2]: 20.6 nM

COc1cc(C(CN)OC)c(OC)cc1Br (stereo not given)
Efficacy [1]: 63%
Ki [2]: 2 nM
EC50 [3]: 120 nM

COc1cc(C(O)CN)c(OC)cc1Br (stereo not given)
Efficacy [1]: 8%
Ki [2]: 2.1 nM

COc1cc([C@H](O)[C@H](C)N)c(OC)cc1Br
Efficacy [1]: 16%
Ki [2]: 10 nM

COc1cc(CC(C)N)c(OC)cc1Br (stereo not given)
Efficacy [1]: 38%

CCC(N)Cc1cc(OC)c(Br)cc1OC (stereo not given)
Efficacy [1]: 15%
Ki [2]: 7.6 nM

COc1cc([C@@H](O)[C@H](C)N)c(OC)cc1Br
Efficacy [1]: 22%
Ki [2]: 1.1 nM
EC50 [3]: 840 nM

COc1cc([C@H](O)[C@@H](C)N)c(OC)cc1Br
Efficacy [1]: 20%
Ki [2]: 9.2 nM

COc1cc([C@@H](O)[C@@H](C)N)c(OC)cc1Br
Efficacy [1]: 50%
Ki [2]: 0.5 nM
Reduction (Monkey [4]): 19%
Reduction (Monkey [5]): 22.1%
EC50 [3]: 100 nM
Reduction (Monkey [6]): 10.7%

COc1ccc(OC)c(C[C@@H](C)N)c1
Efficacy [1]: 34%
Ki [2]: 9.2 nM
EC50 [3]: 740 nM
